Sampled rows, rich in hits. Any-hit rate of the full collection: about 1.4%.
ATG4B inh = blocks human ATG4B protease cleavage of LC3 substrate; AID 504462; ATG4B cleavage of LC3-PLA2, NBD-HPC fluorescence, 1 h; hit rate 0.51% among 340,000; inhibition, % at 8.33 µM; in the data active = inhibition above about 40%
Tb MetRS inh = blocks T. brucei methionyl-tRNA synthetase activity; hit rate 0.4% among 360,000; inhibition, % at 11.9 µM; AID 624268; purified T. brucei MetRS, ATP depletion, Kinase-Glo luminescence;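 active = inhibition above a per-plate cutoff of the control wells' mean inhibition plus 3 SD, cut at about 5.5% in these data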
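Test system: purified T. brucei MetRS enzyme. Also added: ATP, methionine and E. coli bulk tRNA substrates. Compound: 11.9 µM single point. Schedule: 15 min enzyme-compound preincubation, 2 h reaction, 10 min detection, 25 °C. Signal: luciferase luminescence of residual ATP, Kinase-Glo. Evaluation: percent inhibition versus plate control medians. Controls: DMSO wells, low control.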
Rin1 Abl inh = human Rin1-Abl interaction inhibition; inhibition, % at 7.35 µM; hit rate 0.4% among 360,000; TR-FRET Rin1/Abl binding, biochemical; in the data active = inhibition above about 5%, passing the limit was not always enough
UCH37 inh = human UCH37 deubiquitinating enzyme inhibition; Q9Y5K5; inhibition, % (no concentration beside the values); AID 588478; hit rate 0.33% among 330,000; purified proteasome/UCH37, Ub-AMC cleavage fluorescence;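 active = mean inhibition over replicate wells above about 20%, limit read from the data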
Target sequence (Q9Y5K5 whole entry, looked up): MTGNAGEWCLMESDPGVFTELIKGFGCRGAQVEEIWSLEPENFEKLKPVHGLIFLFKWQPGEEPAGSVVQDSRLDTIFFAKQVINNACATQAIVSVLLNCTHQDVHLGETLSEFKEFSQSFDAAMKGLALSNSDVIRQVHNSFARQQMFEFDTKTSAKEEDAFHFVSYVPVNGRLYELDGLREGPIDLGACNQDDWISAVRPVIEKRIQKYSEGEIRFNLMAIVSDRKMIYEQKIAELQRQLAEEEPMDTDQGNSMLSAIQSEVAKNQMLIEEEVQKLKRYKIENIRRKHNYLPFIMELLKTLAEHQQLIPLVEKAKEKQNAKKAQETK
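Material: Human UCH37 enzyme supplied as purified proteasome complex | Schedule: 30 min preincubation with enzyme, 25 min cleavage at room temperature | Detection: AMC fluorescence 355/460 nm | Measure: % inhibition of Ub-AMC cleavage fluorescence | Controls: Wells without proteasome as full block, compound-free enzyme plus substrate as uninhibited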
ATG4B confirm = confirmation of human ATG4B inhibitors | inhibition, % at 8.33 µM | ATG4B protease fluorescent substrate cleavage assay | AID 504757 | shares compounds with ATG4B inh | hit rate 92% among 320; in the data active = inhibition above about 39%
PLA2 ctr = inhibits human PLA2, flagging false ATG4B inhibitors; shares compounds with ATG4B inh; purified PLA2, NBD-C6-HPC fluorescence, 45 min; inhibition, % at 8.33 µM; hit rate 66% among 1,600; in the data active = inhibition above about 50%
Target sequence (P04054 whole entry, looked up): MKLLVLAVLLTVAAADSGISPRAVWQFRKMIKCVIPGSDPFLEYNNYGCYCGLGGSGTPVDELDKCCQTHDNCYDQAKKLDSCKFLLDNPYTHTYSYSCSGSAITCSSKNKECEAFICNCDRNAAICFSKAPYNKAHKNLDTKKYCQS
Each line names hits and unclear results; the compound was inactive in the other large screens (follow-up assays come after a bar, where shown).

Cc1c(Cl)cccc1NC(=S)N1CCCN(Cc2ccc(F)cc2)C1	ATG4B inh 52 | PLA2 ctr 55
O=c1cc(N2CCc3ccccc3C2)[nH]c(=O)n1-c1ccccc1Cl	none
Cc1nc(NC(=O)CSc2cc(C)c3ccccc3n2)c(Cl)cc1Cl	ATG4B inh 41 | PLA2 ctr inactive
Cc1c(C=Nc2ccc(S(=O)(=O)CCO)cc2)c(O)[nH]c(=O)c1C#N	none
CCc1nc(N2CCN(Cc3ccc4c(c3)OCO4)CC2)c2oc3ccccc3c2n1	ATG4B inh 49 | PLA2 ctr 70
COc1ccccc1CNC(=O)c1ccccc1OCc1ccc(F)cc1	ATG4B inh 44 | ATG4B confirm 75 | PLA2 ctr inactive
C=CCC[C@@H](Cc1ccc(F)cc1)C(=O)OC[C@@H](NC(=O)[C@H](CC=C)CC(=O)N(CCO)Cc1ccccc1)c1ccccc1	ATG4B inh 53 | PLA2 ctr 76
COC(=O)CNC(=O)CNC(=O)c1nn(-c2ccc(OC)c(OC)c2)c(=O)c2ccccc12	none
CC(C)(C)c1ccc(-c2nc(C#N)c(N3CCC(C(N)=O)CC3)o2)cc1	ATG4B inh 56 | PLA2 ctr 56
Cc1ccc(-n2c(C)cc(C(=O)COC(=O)c3ccc[nH]c3=O)c2C)cc1C	ATG4B inh 45 | PLA2 ctr inactive
CN(CC(=O)NCCc1ccc(S(N)(=O)=O)cc1)c1ccccc1	none
O=C(CN1C(=O)COc2ccccc21)NCCCN1CCc2ccccc2C1	ATG4B inh 76 | PLA2 ctr inactive
O=C(COC(=O)c1ncc(Cl)c(Cl)c1Cl)c1ccc(Cl)s1	none | PLA2 ctr inactive
N#Cc1ccc(NC(=O)COc2ccc(-n3cnnn3)cc2)cc1	none
COC1=CC(=O)C(O)=C(CCCCCCC/C=C/CCCCCCCC2=C(O)C(=O)C=C(OC)C2=O)C1=O	ATG4B inh 52 (no result: UCH37 inh) | PLA2 ctr 78
CCc1ccccc1NC(=O)c1ccc(NCCc2ccccc2)c([N+](=O)[O-])c1	ATG4B inh 42 | PLA2 ctr inactive
Cn1c(CSc2ncccn2)nnc1SCC(=O)N1CCCCC1	none
COc1ccc(/C=C/C(=O)O)cc1S(=O)(=O)N1CCCc2ccccc21	none
O=C(/C=C/c1ccc(Cl)cc1Cl)N1CCN(c2ccccc2[N+](=O)[O-])CC1	ATG4B inh 53 | PLA2 ctr 60
Cc1ccccc1CSc1ccc(-c2ccc3c(c2)OCO3)nn1	ATG4B inh 45 | PLA2 ctr inactive
Cc1cc(N/N=C/c2ccc(F)cc2)nc(NCc2ccccc2)n1	ATG4B inh 71 (no result: UCH37 inh) | PLA2 ctr 64
CCN(CC)c1ccc(/C=N/NC(=O)C2CC2)cc1	none (no result: UCH37 inh)
Nc1c(C(=O)Nc2ccccc2F)sc2nc(-c3ccco3)ccc12	ATG4B inh 47 | PLA2 ctr inactive
O=C(O)COc1ccccc1/C=C1\SC(=S)N(/N=C/c2ccccc2O)C1=O	ATG4B inh 48 (no result: UCH37 inh) | ATG4B confirm 68 | PLA2 ctr inactive
Cc1cccc(NC(=S)NC2CCSc3ccccc32)c1 (stereo not given)	ATG4B inh 42 | PLA2 ctr 54
CCCCCN1C2=NCCN2c2ccccc21	none
COc1ccc(S(=O)(=O)N2CCC(C(=O)N3CCc4ccccc4C3)CC2)cc1C	ATG4B inh 56 | PLA2 ctr 50
COc1ccc(C)cc1S(=O)(=O)N(CC(=O)Nc1cccc([N+](=O)[O-])c1)c1ccc(C)c(C)c1	ATG4B inh 88 | PLA2 ctr 90
COc1ccc(N2C(=O)c3ccccc3NC23CCC(C)CC3)cc1 (stereo not given)	ATG4B inh 45 | ATG4B confirm 61 | PLA2 ctr inactive
CC(C)CN(C(=O)COc1ccc(Br)cc1C=O)C1CCS(=O)(=O)C1 (stereo not given)	ATG4B inh 45 | PLA2 ctr 53
O=c1cc(-c2ccccc2Cl)oc2c(NS(=O)(=O)c3ccccc3OC(F)(F)F)ccc(O)c12	ATG4B inh 43 (no result: Tb MetRS inh, Rin1 Abl inh) | PLA2 ctr 78

High-throughput results: PubChem, several laboratories
